We go through 15 compounds from ChEMBL document CHEMBL1144245, “Discovery of 4-aryl-2-oxo-2H-chromenes as a new series of apoptosis inducers using a cell- and caspase-based high-throughput screening assay” (Bioorg Med Chem Lett, 2008).

Assay [1] has as its system T47D. Description: Induction of apoptosis in human T47D cells assessed as caspase 3 activation by HTS assay. The assay is classed as functional, cell-based.
Assay [2] relates to SNU-398. Description: Induction of apoptosis in human SNU398 cells assessed as caspase 3 activation by HTS assay. Type of assay: functional, cell-based.
Assay [3] concerns HCT-116. Description: Induction of apoptosis in human HCT 116 cells assessed as caspase 3 activation by HTS assay. The assay is classed as functional, cell-based.
The subject of assay [4] is T47D. Put plainly: Growth inhibition of human T47D cells. Type of assay: functional. In a few lines: (§1)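 Growth inhibition assay in T47D, HCT116 and SNU398 cells, run in 96-well format. GI50 reported as mean ± SEM of three or more experiments.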
Assay [5] relates to SNU-398. Put plainly: Growth inhibition of human SNU398 cells. The assay is classed as functional. In a few lines:
as §1

Assay [6] is described as follows: Growth inhibition of human HCT 116 cells. The assay is classed as functional. In a few lines: as §1

As for `COc1cc(C2C(C#N)=C(N)Oc3cc(N(C)C)ccc32)cc2c1OCO2` (stereo not given), the EC50 in assay [1] worked out at 73 nM.
`COc1cc(OC)cc(-c2c(C#N)c(=O)oc3c2ccc2c3ccn2C)c1`: the EC50 came to 13 nM in assay [2], 20 nM in assay [3] and 24 nM in assay [1].
As to `COc1cc(-c2c(C#N)c(=O)oc3c2ccc2c3ccn2C)cc2c1OCO2`, the EC50 in assay [2] was 17 nM; in assay [3], 27 nM; in assay [1] it was 27 nM. In addition, the GI50 in assay [4] amounted to 25 nM; in assay [5], 7.9 nM; in assay [6] it was 26 nM.
On to `Cc1cncc(-c2c(C#N)c(=O)oc3c2ccc2c3ccn2C)c1`, for which the EC50 was 14 nM in assay [2], 16 nM in assay [3] and 19 nM in assay [1].
The corresponding values for `Cn1ccc2c3oc(=O)c(C#N)c(-c4cccc(Br)c4)c3ccc21` are 9.6 nM, 14 nM and 24 nM.
Turning to `COc1cc(-c2c(C#N)c(=O)oc3cc(N)ccc23)cc(Br)c1OC`, the half-maximal effective concentration (EC50) in assay [2] amounted to 490 nM; in assay [3] it was 990 nM; in assay [1], 820 nM. Moreover, the concentration for 50% growth inhibition (GI50) turned out to be 630 nM in assay [4], 440 nM in assay [5] and 630 nM in assay [6].
As to `COc1cc(-c2c(C#N)c(=O)oc3cc(N(C)C)ccc23)cc(Br)c1OC`, the EC50 in assay [2] stood at 260 nM; in assay [3] it was 400 nM; in assay [1] it was 280 nM. The concentration for 50% growth inhibition (GI50) in assay [4] is 620 nM; in assay [5], 150 nM; in assay [6] it was 460 nM.
For `COc1cc(OC)cc(-c2c(C#N)c(=O)oc3cc(OC)ccc23)c1`, the results for the concentration giving a half-maximal response (EC50) in assay [2], in assay [3] and in assay [1] were 15 nM, 18 nM and 17 nM, respectively.
For `COc1cccc(-c2c(C#N)c(=O)oc3cc(OC)ccc23)c1`, in that order: 29 nM, 59 nM and 53 nM.
For `COc1cc(-c2c(C#N)c(=O)oc3cc(Cl)ccc23)cc(Br)c1OC`, in that order: 5500 nM, 9400 nM and 6900 nM.
For `COc1cc(-c2c(C#N)c(=O)oc3c2ccc2cnccc23)cc(Br)c1OC`, in that order: 2500 nM, 4800 nM and 3000 nM.
For `COc1cccc(-c2c(C#N)c(=O)oc3c2ccc2c3ccn2C)c1`, the results for the concentration giving a half-maximal response (EC50) in assay [2], in assay [3] and in assay [1] were 17 nM, 20 nM and 43 nM, respectively.
For `Cn1ccc2c3oc(=O)c(C#N)c(-c4cccc([N+](=O)[O-])c4)c3ccc21`, in that order: 9.5 nM, 13 nM and 43 nM.
For `COc1ccc2c(-c3cc(Br)c(OC)c(OC)c3)c(C#N)c(=O)oc2c1`, in that order: 26 nM, 41 nM and 42 nM.
As to `COc1cc(-c2c(C#N)c(=O)oc3c2ccc2c3ccn2C)cc(Br)c1OC`, the 50% effective concentration (EC50) in assay [2] is 6 nM; in assay [3] it was 10 nM; in assay [1], 13 nM. Also, the GI50 in assay [4] was 0.7 nM; in assay [5], 0.3 nM; in assay [6], 0.9 nM.
